Measured values reported in ChEMBL document CHEMBL1125847, “Interaction of GTP derivatives with cellular and oncogenic ras-p21 proteins” (J Med Chem, 1991).

Assays:
[1] = molecular target: GTPase HRas (Homo sapiens) (UniProt P01112); experiment: Inhibitory [3H]GDP concentration against oncogenic Ha-ras protein (p21 Leu-61)
Procedure, shortened: (§1)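 Filter-binding competition: GDP-bound Ha-ras p21 (1 μM; 1 μg) with [3H]GDP (3 μM per footnote, 2 μM in methods) plus analogue over a concentration range, in 50 mM Tris-HCl pH 7.5, 10 mM DTT, 0.5 mM MgCl2, 100 mM NH4Cl, 5 mM EDTA, 45 min, 37 °C. Quenched with cold Mg2+, filtered through nitrocellulose, counted. Krel = [3H]GDP concentration/analogue concentration at 50% inhibition.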

[2] = molecular target: GTPase HRas (Homo sapiens) (UniProt P01112); experiment: Inhibitory [3H]GDP concentration against cellular p21 Ha-ras; procedure, shortened: as §1

GTPase HRas (Homo sapiens), sequence (P01112 whole entry, looked up): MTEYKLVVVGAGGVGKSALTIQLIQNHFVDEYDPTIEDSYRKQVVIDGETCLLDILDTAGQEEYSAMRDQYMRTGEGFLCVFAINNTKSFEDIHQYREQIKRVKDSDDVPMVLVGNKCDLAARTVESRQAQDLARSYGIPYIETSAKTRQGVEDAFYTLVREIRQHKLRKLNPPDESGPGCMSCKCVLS

Structure (SMILES) | K rel [1] | K rel [2]
Nc1nc(O)c2ncn(COC(CO)COP(=O)(O)OP(=O)(O)OP(=O)(O)O)c2n1 (stereo not given) | 0.0018 | 0.0014
CCCCc1ccc(Nc2nc(O)c3ncn(C4O[C@@H](COP(=O)(O)OP(=O)(O)OP(=O)(O)O)[C@H](O)[C@@H]4O)c3n2)cc1 (stereo not given in full) | 6 | 3.3
Cc1ccc(Nc2nc(O)c3ncn(C4O[C@@H](COP(=O)(O)OP(=O)(O)OP(=O)(O)O)[C@H](O)[C@@H]4O)c3n2)cc1 (stereo not given in full) | 1.34 | 1.14
Nc1nc(O)c2ncn([C@H]3O[C@@H](COP(=O)(O)OP(=O)(O)OP(=O)(O)O)[C@H](O)[C@@H]3O)c2n1 | 1.2 | 1.1
CCCCNc1nc(O)c2ncn(C3O[C@@H](COP(=O)(O)OP(=O)(O)OP(=O)(O)O)[C@H](O)[C@@H]3O)c2n1 (stereo not given in full) | 0.68 | 0.59
Nc1nc(O)c2ccn(C3O[C@@H](COP(=O)(O)OP(=O)(O)OP(=O)(O)O)[C@H](O)[C@@H]3O)c2n1 (stereo not given in full) | 0.05 | 0.08
O=P(O)(O)OP(=O)(O)OP(=O)(O)OC[C@@H]1OC(n2cnc3c(O)nc(Br)nc32)[C@@H](O)[C@H]1O (stereo not given in full) | 0.05 | 0.04
O=P(O)(O)OP(=O)(O)OP(=O)(O)OC[C@@H]1OC(n2cnc3c(O)ncnc32)[C@@H](O)[C@H]1O (stereo not given in full) | 0.09 | 0.11
O=P(O)(O)OP(=O)(O)OP(=O)(O)OC[C@@H]1OC(n2cnc3c(O)nc(Nc4ccc(F)cc4)nc32)[C@@H](O)[C@H]1O (stereo not given in full) | 2.38 | 1.77
O=P(O)(O)OP(=O)(O)OP(=O)(O)OC[C@@H]1OC(n2cnc3c(O)nc(NCCCCc4ccccc4)nc32)[C@@H](O)[C@H]1O (stereo not given in full) | 1.1 | 1.19
Nc1nc(O)c2ncn(C3OC(COP(=O)(O)OP(=O)(O)OP(=O)(O)O)CC3O)c2n1 (stereo not given) | 0.85 | 0.85
Nc1nc2c(ncn2[C@H]2CC[C@@H](COP(=O)(O)OP(=O)(O)OP(=O)(O)O)O2)c(=O)[nH]1 | 0.18 | 0.28
CN1CN(C2O[C@@H](COP(=O)(O)OP(=O)(O)OP(=O)(O)O)[C@H](O)[C@@H]2O)c2nc(N)nc(O)c21 (stereo not given in full) | 0.002 | 0.0024
O=P(O)(O)OP(=O)(O)OP(=O)(O)OC[C@@H]1OC(n2cnc3c(O)nc(Nc4ccc(Br)cc4)nc32)[C@@H](O)[C@H]1O (stereo not given in full) | 2.1 | 2.28
Nc1nc2c(ncn2COCCOP(=O)(O)OP(=O)(O)OP(=O)(O)O)c(=O)[nH]1 | 0.0011 | 0.0012
